Reference: ChEMBL document CHEMBL4339190, “2,6-Disubstituted imidazo[2,1-b][1,3,4]thiadiazole derivatives as potent staphylococcal biofilm inhibitors” (Eur J Med Chem, 2019)
Activity calls are given as the source filed them. The rule behind the calls is not given here.

Tested on: Staphylococcus aureus
Assay: Antimicrobial activity against Staphylococcus aureus ATCC 6538 assessed as growth inhibition of planktonic forms incubated for 24 hrs
Format: organism-based
Conditions: in vitro
In short: (§1)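 Broth microdilution in tryptic soy broth. Two-fold series 100 to 0.75 μg/mL made from a 1 mg/mL stock in 0.9% NaCl. Inoculum ~10⁶ cfu/mL taken from a 24 h culture, 37 °C 24 h.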

| Compound | MIC [µg/mL] |
| --- | --- |
| FC(F)(F)c1ccc(-c2cn3nc(-c4c[nH]c5ccccc45)sc3n2)cc1 | > 100 |
| Cn1cc(-c2nn3cc(-c4ccc([N+](=O)[O-])cc4)nc3s2)c2cc(Cl)ccc21 | > 100 |
| Br.Brc1ccc2[nH]cc(-c3nn4cc(-c5ccccc5)nc4s3)c2c1 | > 100 |
| COc1ccc(OC)c(-c2cn3nc(-c4cn(C)c5ccc(Cl)cc45)sc3n2)c1 | > 100 |
| Cn1cc(-c2nn3cc(-c4ccc(F)cc4)nc3s2)c2cc(Cl)ccc21 | > 100 |
| Br.COc1cccc(-c2cn3nc(-c4c[nH]c5ccccc45)sc3n2)c1 | > 100 |
| Br.Clc1ccc2[nH]cc(-c3nn4cc(-c5ccccc5)nc4s3)c2c1 | > 100 |
| Br.COc1cccc(-c2cn3nc(-c4cn(C)c5ccccc45)sc3n2)c1 | > 100 |

Tested on: Staphylococcus epidermidis
Assay: Antibiofilm activity against Staphylococcus epidermidis ATCC 12228 incubated for 24 hrs by crystal violet-staining based assay
Format: functional
Conditions: not given
In short: (§2)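 Biofilm prevention: 0.5 McFarland inoculum (2.5 µL) in 100 µL TSB with 2% w/v glucose, compound present from the start over 100–0.1 µg/mL, 37 °C 24 h. Washed with PBS, stained 0.1% w/v crystal violet 30 min, eluted with 33% v/v acetic acid, read at 570 nm. BIC50 (50% inhibition versus untreated control) derived by linear regression; triplicate, repeated at least twice.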

| Compound | MBIC50 | inhibition |
| --- | --- | --- |
| FC(F)(F)c1ccc(-c2cn3nc(-c4c[nH]c5ccccc45)sc3n2)cc1 | inactive | – |
| Cn1cc(-c2nn3cc(-c4ccc([N+](=O)[O-])cc4)nc3s2)c2cc(Cl)ccc21 | 78 µM | Dose-dependent effect |
| Br.Brc1ccc2[nH]cc(-c3nn4cc(-c5ccccc5)nc4s3)c2c1 | inactive | – |
| COc1ccc(OC)c(-c2cn3nc(-c4cn(C)c5ccc(Cl)cc45)sc3n2)c1 | 8.1 µM | Dose-dependent effect |
| Cn1cc(-c2nn3cc(-c4ccc(F)cc4)nc3s2)c2cc(Cl)ccc21 | 17 µM | Dose-dependent effect |
| Br.COc1cccc(-c2cn3nc(-c4c[nH]c5ccccc45)sc3n2)c1 | 33.4 µM | Dose-dependent effect |
| Br.Clc1ccc2[nH]cc(-c3nn4cc(-c5ccccc5)nc4s3)c2c1 | inactive | – |
| Br.COc1cccc(-c2cn3nc(-c4cn(C)c5ccccc45)sc3n2)c1 | 41.9 µM | Dose-dependent effect |

Tested on: Bacteria
Assay: Inhibition of recombinant bacterial SrtA at 100 uM using 5-FAM/QXL 520 Sortase as substrate preincubated for 10 mins followed by substrate addition and measured every 5 mins for 60 mins by fluorescence assay
Conditions: not given
In short: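 FRET kit assay: 2.5 µg/ml recombinant SrtA, 4 µM fluorescent peptide substrate, compound at 100 µM in 1% DMSO. Compound and enzyme added first, then substrate. Fluorescence (Ex/Em 490/520 nm) recorded every 5 min for 60 min. Substrate without enzyme served as negative control and 4-(hydroxymercuri)benzoic acid as positive control.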

| Compound | inhibition |
| --- | --- |
| Br.COc1cccc(-c2cn3nc(-c4cn(C)c5ccccc45)sc3n2)c1 | inactive |

Tested on: Pseudomonas aeruginosa
Assay: Antibiofilm activity against Pseudomonas aeruginosa ATCC 15442 incubated for 24 hrs by crystal violet-staining based assay
Format: functional
Conditions: not given
In short: as §2

| Compound | MBIC50 | inhibition |
| --- | --- | --- |
| FC(F)(F)c1ccc(-c2cn3nc(-c4c[nH]c5ccccc45)sc3n2)cc1 | inactive | – |
| Br.Brc1ccc2[nH]cc(-c3nn4cc(-c5ccccc5)nc4s3)c2c1 | inactive | – |
| Br.COc1cccc(-c2cn3nc(-c4c[nH]c5ccccc45)sc3n2)c1 | 80.2 µM | Dose-dependent effect |
| Br.Clc1ccc2[nH]cc(-c3nn4cc(-c5ccccc5)nc4s3)c2c1 | inactive | – |

Tested on: Staphylococcus aureus
Assay: Antibiofilm activity against Staphylococcus aureus ATCC 25923 incubated for 24 hrs by crystal violet-staining based assay
Format: functional
Conditions: not given
In short: as §2

| Compound | MBIC50 | inhibition | MBIC90 [µg/mL] |
| --- | --- | --- | --- |
| FC(F)(F)c1ccc(-c2cn3nc(-c4c[nH]c5ccccc45)sc3n2)cc1 | inactive | – | – |
| Br.Brc1ccc2[nH]cc(-c3nn4cc(-c5ccccc5)nc4s3)c2c1 | inactive | – | – |
| COc1ccc(OC)c(-c2cn3nc(-c4cn(C)c5ccc(Cl)cc45)sc3n2)c1 | 163 µM | Dose-dependent effect | – |
| Br.COc1cccc(-c2cn3nc(-c4c[nH]c5ccccc45)sc3n2)c1 | 80.2 µM | Dose-dependent effect | – |
| Br.Clc1ccc2[nH]cc(-c3nn4cc(-c5ccccc5)nc4s3)c2c1 | inactive | – | – |
| Br.COc1cccc(-c2cn3nc(-c4cn(C)c5ccccc45)sc3n2)c1 | 1.8 µM | Dose-dependent effect | 23.3 |

Tested on: Escherichia coli
Assay: Antimicrobial activity against Escherichia coli ATCC 25922 assessed as growth inhibition of planktonic forms incubated for 24 hrs
Format: organism-based
Conditions: in vitro
In short: as §1

| Compound | MIC [µg/mL] |
| --- | --- |
| FC(F)(F)c1ccc(-c2cn3nc(-c4c[nH]c5ccccc45)sc3n2)cc1 | > 100 |
| Cn1cc(-c2nn3cc(-c4ccc([N+](=O)[O-])cc4)nc3s2)c2cc(Cl)ccc21 | > 100 |
| Br.Brc1ccc2[nH]cc(-c3nn4cc(-c5ccccc5)nc4s3)c2c1 | > 100 |
| COc1ccc(OC)c(-c2cn3nc(-c4cn(C)c5ccc(Cl)cc45)sc3n2)c1 | > 100 |
| Cn1cc(-c2nn3cc(-c4ccc(F)cc4)nc3s2)c2cc(Cl)ccc21 | > 100 |
| Br.COc1cccc(-c2cn3nc(-c4c[nH]c5ccccc45)sc3n2)c1 | > 100 |
| Br.Clc1ccc2[nH]cc(-c3nn4cc(-c5ccccc5)nc4s3)c2c1 | > 100 |
| Br.COc1cccc(-c2cn3nc(-c4cn(C)c5ccccc45)sc3n2)c1 | > 100 |

Tested on: Escherichia coli
Assay: Antibiofilm activity against Escherichia coli ATCC 25922 incubated for 24 hrs by crystal violet-staining based assay
Format: functional
Conditions: not given
In short: as §2

| Compound | MBIC50 | inhibition |
| --- | --- | --- |
| FC(F)(F)c1ccc(-c2cn3nc(-c4c[nH]c5ccccc45)sc3n2)cc1 | inactive | – |
| Br.Brc1ccc2[nH]cc(-c3nn4cc(-c5ccccc5)nc4s3)c2c1 | inactive | – |
| Br.COc1cccc(-c2cn3nc(-c4c[nH]c5ccccc45)sc3n2)c1 | 69.7 µM | Dose-dependent effect |
| Br.Clc1ccc2[nH]cc(-c3nn4cc(-c5ccccc5)nc4s3)c2c1 | inactive | – |

Tested on: Staphylococcus aureus
Assay: Antimicrobial activity against Staphylococcus aureus ATCC 25923 assessed as growth inhibition of planktonic forms incubated for 24 hrs
Format: organism-based
Conditions: in vitro
In short: as §1

| Compound | MIC [µg/mL] |
| --- | --- |
| FC(F)(F)c1ccc(-c2cn3nc(-c4c[nH]c5ccccc45)sc3n2)cc1 | > 100 |
| Cn1cc(-c2nn3cc(-c4ccc([N+](=O)[O-])cc4)nc3s2)c2cc(Cl)ccc21 | > 100 |
| Br.Brc1ccc2[nH]cc(-c3nn4cc(-c5ccccc5)nc4s3)c2c1 | > 100 |
| COc1ccc(OC)c(-c2cn3nc(-c4cn(C)c5ccc(Cl)cc45)sc3n2)c1 | > 100 |
| Cn1cc(-c2nn3cc(-c4ccc(F)cc4)nc3s2)c2cc(Cl)ccc21 | > 100 |
| Br.COc1cccc(-c2cn3nc(-c4c[nH]c5ccccc45)sc3n2)c1 | > 100 |
| Br.Clc1ccc2[nH]cc(-c3nn4cc(-c5ccccc5)nc4s3)c2c1 | > 100 |
| Br.COc1cccc(-c2cn3nc(-c4cn(C)c5ccccc45)sc3n2)c1 | > 100 |

Tested on: Escherichia coli
Assay: Antibiofilm activity against Escherichia coli ATCC 25922 assessed as inhibition of biofilm formation at 100 ug/ml incubated for 24 hrs by crystal violet-staining based assay
Format: functional
Conditions: ATCC 25922, 24 h

| Compound | inhibition at 100 µg/mL [%] |
| --- | --- |
| Cn1cc(-c2nn3cc(-c4ccc([N+](=O)[O-])cc4)nc3s2)c2cc(Cl)ccc21 | < 15 |
| COc1ccc(OC)c(-c2cn3nc(-c4cn(C)c5ccc(Cl)cc45)sc3n2)c1 | < 15 |
| Cn1cc(-c2nn3cc(-c4ccc(F)cc4)nc3s2)c2cc(Cl)ccc21 | < 15 |
| Br.COc1cccc(-c2cn3nc(-c4cn(C)c5ccccc45)sc3n2)c1 | < 15 |

Tested on: Staphylococcus aureus
Assay: Antibiofilm activity against Staphylococcus aureus ATCC 25923 assessed as inhibition of biofilm formation at 100 ug/ml incubated for 24 hrs by crystal violet-staining based assay
Format: functional
Conditions: ATCC 25923, 24 h

| Compound | inhibition at 100 µg/mL [%] |
| --- | --- |
| Cn1cc(-c2nn3cc(-c4ccc([N+](=O)[O-])cc4)nc3s2)c2cc(Cl)ccc21 | < 15 |
| Cn1cc(-c2nn3cc(-c4ccc(F)cc4)nc3s2)c2cc(Cl)ccc21 | < 15 |

Tested on: Staphylococcus epidermidis
Assay: Antimicrobial activity against Staphylococcus epidermidis ATCC 12228 assessed as growth inhibition of planktonic forms incubated for 24 hrs
Format: organism-based
Conditions: in vitro
In short: as §1

| Compound | MIC [µg/mL] |
| --- | --- |
| FC(F)(F)c1ccc(-c2cn3nc(-c4c[nH]c5ccccc45)sc3n2)cc1 | > 100 |
| Cn1cc(-c2nn3cc(-c4ccc([N+](=O)[O-])cc4)nc3s2)c2cc(Cl)ccc21 | > 100 |
| Br.Brc1ccc2[nH]cc(-c3nn4cc(-c5ccccc5)nc4s3)c2c1 | > 100 |
| COc1ccc(OC)c(-c2cn3nc(-c4cn(C)c5ccc(Cl)cc45)sc3n2)c1 | > 100 |
| Cn1cc(-c2nn3cc(-c4ccc(F)cc4)nc3s2)c2cc(Cl)ccc21 | > 100 |
| Br.COc1cccc(-c2cn3nc(-c4c[nH]c5ccccc45)sc3n2)c1 | > 100 |
| Br.Clc1ccc2[nH]cc(-c3nn4cc(-c5ccccc5)nc4s3)c2c1 | > 100 |
| Br.COc1cccc(-c2cn3nc(-c4cn(C)c5ccccc45)sc3n2)c1 | > 100 |

Tested on: Staphylococcus aureus
Assay: Antibiofilm activity against Staphylococcus aureus ATCC 6538 incubated for 24 hrs by crystal violet-staining based assay
Format: functional
Conditions: not given
In short: as §2

| Compound | MBIC50 | inhibition |
| --- | --- | --- |
| FC(F)(F)c1ccc(-c2cn3nc(-c4c[nH]c5ccccc45)sc3n2)cc1 | inactive | – |
| Cn1cc(-c2nn3cc(-c4ccc([N+](=O)[O-])cc4)nc3s2)c2cc(Cl)ccc21 | 33 µM | Dose-dependent effect |
| Br.Brc1ccc2[nH]cc(-c3nn4cc(-c5ccccc5)nc4s3)c2c1 | inactive | – |
| COc1ccc(OC)c(-c2cn3nc(-c4cn(C)c5ccc(Cl)cc45)sc3n2)c1 | 69.4 µM | Dose-dependent effect |
| Cn1cc(-c2nn3cc(-c4ccc(F)cc4)nc3s2)c2cc(Cl)ccc21 | 50.4 µM | Dose-dependent effect |
| Br.COc1cccc(-c2cn3nc(-c4c[nH]c5ccccc45)sc3n2)c1 | 37 µM | Dose-dependent effect |
| Br.Clc1ccc2[nH]cc(-c3nn4cc(-c5ccccc5)nc4s3)c2c1 | inactive | – |
| Br.COc1cccc(-c2cn3nc(-c4cn(C)c5ccccc45)sc3n2)c1 | 28 µM | Dose-dependent effect |

Tested on: Pseudomonas aeruginosa
Assay: Antibiofilm activity against Pseudomonas aeruginosa ATCC 15442 assessed as inhibition of biofilm formation at 100 ug/ml incubated for 24 hrs by crystal violet-staining based assay
Format: functional
Conditions: ATCC 15442, 24 h

| Compound | inhibition at 100 µg/mL [%] |
| --- | --- |
| Cn1cc(-c2nn3cc(-c4ccc([N+](=O)[O-])cc4)nc3s2)c2cc(Cl)ccc21 | < 15 |
| COc1ccc(OC)c(-c2cn3nc(-c4cn(C)c5ccc(Cl)cc45)sc3n2)c1 | < 15 |
| Cn1cc(-c2nn3cc(-c4ccc(F)cc4)nc3s2)c2cc(Cl)ccc21 | < 15 |
| Br.COc1cccc(-c2cn3nc(-c4cn(C)c5ccccc45)sc3n2)c1 | < 15 |

Tested on: Pseudomonas aeruginosa
Assay: Antimicrobial activity against Pseudomonas aeruginosa ATCC 15442 assessed as growth inhibition of planktonic forms incubated for 24 hrs
Format: organism-based
Conditions: in vitro
In short: as §1

| Compound | MIC [µg/mL] |
| --- | --- |
| FC(F)(F)c1ccc(-c2cn3nc(-c4c[nH]c5ccccc45)sc3n2)cc1 | > 100 |
| Cn1cc(-c2nn3cc(-c4ccc([N+](=O)[O-])cc4)nc3s2)c2cc(Cl)ccc21 | > 100 |
| Br.Brc1ccc2[nH]cc(-c3nn4cc(-c5ccccc5)nc4s3)c2c1 | > 100 |
| COc1ccc(OC)c(-c2cn3nc(-c4cn(C)c5ccc(Cl)cc45)sc3n2)c1 | > 100 |
| Cn1cc(-c2nn3cc(-c4ccc(F)cc4)nc3s2)c2cc(Cl)ccc21 | > 100 |
| Br.COc1cccc(-c2cn3nc(-c4c[nH]c5ccccc45)sc3n2)c1 | > 100 |
| Br.Clc1ccc2[nH]cc(-c3nn4cc(-c5ccccc5)nc4s3)c2c1 | > 100 |
| Br.COc1cccc(-c2cn3nc(-c4cn(C)c5ccccc45)sc3n2)c1 | > 100 |
